High-throughput results from PubChem BioAssay.
Rows were chosen to be rich in hits. Some 1.8% of all compounds tested hit in one or more screens of this group.
STAT3 act: increases IL-6 driven STAT3 reporter signal; U3A cells, IL-6 STAT3-luciferase reporter, luminescence; 100% = signal with IL-6 EC80 alone; activation (% of control), % at 5.6 µM; 0.91% of 190,000 active; AID 871;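 active means activation above the screen-wide mean of compound activation plus 3 SD, cut at about 130% in these data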;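 further: 0% = background luminescence of wells with medium and substrate only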
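system = STAT3-luciferase reporter U3A cells | reagent = IL-6 stimulus at 33 ng/mL final | timing = 1 h compound pre-exposure, 6 h IL-6 stimulation, 37 °C | measured by = luminescence | evaluation = % activation versus median of IL-6-stimulated wells | control set = IL-6-only wells as 100% reference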
PERK inh: human PERK inhibition, primary cell-based screen | Q9NZJ5 | CHO PERK-DD fusion, SEAP luminescence translation reporter | inhibition, % at 5.6 µM | 0.17% of 220,000 active | AID 1416;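 active means inhibition above the mean inhibition of all tested compounds plus 3 SD, set separately per screening campaign, cut at about 2.9% in these data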;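 further: PERK kinase domain activated by AP20187 dimerizer at 100 nM; 0% = DMSO with dimerizer and 100% = rapamycin at 8.4 µM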
STAT1 inh: STAT1 signaling inhibition; NIH 3T3 STAT1-luciferase reporter, IFN-gamma, luminescence; inhibition, % at 5.5 µM; 0.35% of 200,000 active;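 active means inhibition above a set limit, the mean inhibition across all tested compounds plus 3 SD, cut at about 34% in these data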;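 further: 0% = IFN-gamma with DMSO and 100% = IFN-gamma with 300 µM nifuroxazide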
STAT3 inh: reduces IL-6 driven STAT3 reporter signal; U3A cells, IL-6 STAT3-luciferase reporter, luminescence; host cell line lacks STAT1; 0.89% of 190,000 active; AID 862; inhibition, % at 5.5 µM;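 active means inhibition above the mean inhibition across all screened compounds plus 3 SD, cut at about 44% in these data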;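 further: 0% = DMSO only wells and 100% = 100 µM nifuroxazide control wells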
Active calls of the source: *; ! = not active in a repeat.

Cc1cc(C(=O)CN2C(=O)c3ccccc3C2=O)c(C)n1Cc1cccs1 was read as STAT3 act 86, PERK inh 0, STAT1 inh -66 and STAT3 inh 19.
Screening COc1ccccc1N1C(=O)c2ccccc2NC1c1ccncc1 (stereo not given) returned STAT3 act 101, PERK inh 1, STAT1 inh 7 and STAT3 inh 4.
`O=C(NCc1ccoc1)c1ccc(NC(=O)c2ccccc2Cl)cc1` gave STAT3 act 133*, PERK inh -1, STAT1 inh 7 and STAT3 inh -31.
Screening NC(=S)N/N=C/c1ccc(/C=N/NC(N)=S)cc1 returned PERK inh 3.5*.
`COCCCN=C1NN=C(c2cc(C)n(Cc3ccco3)c2C)CS1` gave STAT3 act 98, PERK inh -1, STAT1 inh -26 and STAT3 inh 3.
`O=c1c2ccccc2cnn1-c1nc2ccccc2[nH]1` gave STAT3 act 9, PERK inh 0, STAT1 inh 94* and STAT3 inh 107*.
Screening O=C(Nc1cccc(-c2nc3ccccc3s2)c1)c1ccc2c(c1)OCO2 returned STAT3 act 102, PERK inh 0, STAT1 inh 6 and STAT3 inh 6.
For C/C(=N/N=C1\SCC(=O)N1c1ccccc1)c1ccc(C)cc1 the results were PERK inh 3.7*.
Screening O=C(c1ccc(Cl)cc1)N1CCCCC(Cl)C1=O (stereo not given) returned STAT3 act 100, PERK inh -1, STAT1 inh 0 and STAT3 inh 10.
COc1ccccc1NC(=O)COc1ccc(/C=N/NC(=O)CSCc2ccc(Cl)cc2)cc1 was read as STAT3 act 100, PERK inh 3.3*, STAT1 inh -6 and STAT3 inh 2.
`Brc1ccccc1-c1nnc(SCc2nc3ccccc3s2)o1` gave STAT3 act 143*, PERK inh 1, STAT1 inh -40 and STAT3 inh -50.
O=C(c1cnccn1)N1CCc2c([nH]c3ccccc23)C1c1cccc(Cl)c1 (stereo not given) was read as STAT3 act 132, PERK inh 0, STAT1 inh 4 and STAT3 inh -32.
CCN(CC)S(=O)(=O)c1ccc(/C=C/C(=O)Nc2ccc(N3CCOCC3)cc2)cc1 was read as PERK inh -2.
`CCOC(=O)c1ncn2c1CN(C)C(=O)c1cc(F)ccc1-2` gave STAT3 act 98, PERK inh 3.1*!, STAT1 inh 0 and STAT3 inh 4.
O=C(OCC(F)(F)F)c1cccc(COc2ccc3ccccc3c2)c1 was read as STAT3 act 15, PERK inh 1, STAT1 inh 88* and STAT3 inh 102*.
`O=C(CC1C(=O)NCCN1Cc1ccc(F)c(F)c1)NCCCn1ccnc1` (stereo not given) gave STAT3 act 98, PERK inh 1, STAT1 inh -4 and STAT3 inh 5.
`CS(=O)(=O)c1nc(-c2cccs2)cc(C(F)(F)F)n1` gave STAT3 act 90, PERK inh -1, STAT1 inh 50* and STAT3 inh 13.
For Cc1c(C(=O)Nc2ccccc2[N+](=O)[O-])csc1-c1ccccc1 the results were STAT3 act 105, PERK inh -1, STAT1 inh -73 and STAT3 inh -12.
`O=C(Cn1cnc2cc([N+](=O)[O-])ccc2c1=O)Nc1ccc(N2CCOCC2)cc1` gave PERK inh 1.
`O=C(/C=C/c1ccccc1O)c1ccc(Cl)cc1` gave STAT3 act 135*, PERK inh 0, STAT1 inh 6 and STAT3 inh -34.
Screening CCC1CC(C)(C(=O)Nc2ccc(S(N)(=O)=O)cc2)OC1=O (stereo not given) returned STAT3 act 106, PERK inh 2.9*, STAT1 inh 4 and STAT3 inh -4.
For O=C(NC(=Nc1nc2ccccc2o1)NC(=O)c1ccccc1)c1ccccc1 the results were STAT3 act 86, PERK inh 0, STAT1 inh 5 and STAT3 inh 20.
CCCc1cc(=O)[nH]c(SCCOc2ccc(Cl)cc2)n1 was read as STAT3 act 104, PERK inh 2.9*, STAT1 inh -1 and STAT3 inh 0.
Screening NC(=O)NOCc1cccc(Cl)c1 returned STAT3 act 103, PERK inh 2, STAT1 inh -3 and STAT3 inh 8.
`Cc1ccc(Cl)c2c1NC(=O)C2(O)CC(=O)c1ccc(F)cc1` (stereo not given) gave STAT3 act 102, PERK inh 0, STAT1 inh 1 and STAT3 inh 0.
`CCOC(=O)c1cn(C2CC2)c2c(F)c(F)c(F)cc2c1=O` gave STAT3 act 98, PERK inh 1, STAT1 inh 2 and STAT3 inh 14.
Screening O=C(Cn1c(=O)oc2ccccc21)Nc1ccccc1N1CCOCC1 returned STAT3 act 101, PERK inh 0, STAT1 inh 7 and STAT3 inh 4.
`O=C1c2ccccc2S(=O)(=O)N1Cc1nc2ccccc2s1` gave STAT3 act 50, PERK inh 1, STAT1 inh 52* and STAT3 inh 61*.
Screening CC(=O)Nc1nc2ccccc2n1Cc1ccccc1C returned STAT3 act 134*, PERK inh -1, STAT1 inh -27 and STAT3 inh -34.
For Cc1ccc(C2CC(C(F)(F)F)n3nc(C(=O)NCc4c(C)nn(C)c4C)c(Cl)c3N2)cc1 (stereo not given) the results were STAT3 act 55, PERK inh -1, STAT1 inh 59* and STAT3 inh 60*.
COCCn1c(C)cc(C2=NNC(=Nc3ccc(Cl)cc3Cl)SC2)c1C was read as STAT3 act 104, PERK inh 0, STAT1 inh -2 and STAT3 inh 0.
Cc1ccnc(SCc2nc3ccccc3s2)n1 was read as STAT3 act 136*, PERK inh 0, STAT1 inh -33 and STAT3 inh -32.
For CCOC(=O)c1nn(-c2ccc(Cl)cc2)c2nnc(Cc3ccccc3)c(=O)n12 the results were STAT3 act 89, PERK inh 1, STAT1 inh 7 and STAT3 inh 16.
For CC(C)Cn1c(N)c(C(=O)CSc2nc3ccccc3n2C)c(=O)n(C)c1=O the results were STAT3 act 108, PERK inh 1, STAT1 inh 13 and STAT3 inh -10.
Cc1cc(Nc2ccc(C)c(Cl)c2)nc(N2CCOCC2)n1 was read as PERK inh -1.
Screening Cc1cccc(C(=O)n2c(=S)nc3ccccn32)c1 returned STAT3 act 109, PERK inh 0, STAT1 inh -100 and STAT3 inh -3.
`COc1ccc(C(=O)Nn2c(SCC(=O)NCC3CCCO3)nc3ccccc3c2=O)cc1` (stereo not given) gave STAT3 act 34, PERK inh 1, STAT1 inh 47* and STAT3 inh 77*.
Cc1ccc(NC2=C(N3CCOCC3)C(=O)c3ccccc3C2=O)cc1 was read as STAT3 act 101, PERK inh 3.2*, STAT1 inh -31 and STAT3 inh 9.
For CC(CCc1ccccc1)NC(=O)c1ccc(C(=O)NC(C)CCc2ccccc2)cc1 (stereo not given) the results were STAT3 act 53, PERK inh -1, STAT1 inh 3 and STAT3 inh 60*.
Screening COc1cccc(C2c3[nH]c4ccccc4c3CCN2Cc2cccn2-c2ncccn2)c1 (stereo not given) returned STAT3 act 133*, PERK inh 0, STAT1 inh -1 and STAT3 inh -31.
